Test results from publication PMC8740777 (The FASEB Journal, 2022).
Values belong to the compound of their own block, whether it stands above or below them.

Tests used:
Human primary astrocytes [1] = assay: Ca2+ mobilization assay, agonistic application; type: cell-based; settings: for effect on intracellular Ca2+ mobilization as agonist: Fig. 2A, agonistic application
Summary of the method: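 Human primary astrocytes were plated at 10 000 cells/well in 384-well plates (day 0), switched to FreeStyle 293 expression medium on day 1 for 18 h, then loaded with FLIPR Calcium 4 dye for 1 h […]. Intracellular Ca2+ was monitored kinetically across a concentration series up to 30 µM, and logEC50 was taken from concentration-response curves.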

Human primary astrocytes [2] = assay: Ca2+ mobilization assay, functional antagonism; type: cell-based; settings: 18 h pretreatment, Fig. 2B,C
Summary of the method: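 Astrocytes were pretreated overnight (18 h) with 1 or 10 µM test compound, then loaded with calcium dye for 1 h without compound before S1P stimulation, with Ca2+ mobilization recorded. Inhibition was assessed against 10 µM S1P. Mean ± SD, n = 4, pooled from three independent experiments.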

Human primary astrocytes [3] = assay: cAMP AlphaScreen assay, Gαi-coupled agonist mode; type: cell-based; settings: Fig. 2D, 10 µM FSK
Summary of the method: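 Primary human astrocytes suspended in HBSS with 0.5 mM IBMX, 5 mM HEPES and 0.1% BSA, 5000 cells/well. Compound added with 10 µM forskolin (final), 30 min at room temperature. Lysis buffer (pH 7.4) carried biotin-cAMP/donor beads, then 1 h dark. AlphaScreen read: excitation 680 nm, emission 570 nm. Baseline-corrected, normalized to S1P, three-parameter curve fit. Mean ± SD, n = 3–5 over three experiments.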

Human primary astrocytes [4] = assay: cAMP AlphaScreen assay, functional antagonism; type: cell-based; settings: 10 µM, 18 h pretreatment
Summary of the method: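 Astrocytes were pretreated 18 h with 10 µM test compound, then resuspended in HBSS with 0.5 mM IBMX, 5 mM HEPES and 0.1% BSA at 5000 cells/well. Cells were stimulated with S1P plus 10 µM forskolin for 30 min at room temperature. cAMP was read by AlphaScreen after 1 h dark incubation with donor beads in lysis buffer. Data were baseline-corrected, normalized to S1P response and fitted with three-parameter curves. Mean ± SD, n = 3–4.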

S1P1 [5] = molecular target: T1, S1P1 (Homo sapiens, UniProt P21453); assay: compensated interferometric reader; type: binding
T1 sequence (P21453 whole entry): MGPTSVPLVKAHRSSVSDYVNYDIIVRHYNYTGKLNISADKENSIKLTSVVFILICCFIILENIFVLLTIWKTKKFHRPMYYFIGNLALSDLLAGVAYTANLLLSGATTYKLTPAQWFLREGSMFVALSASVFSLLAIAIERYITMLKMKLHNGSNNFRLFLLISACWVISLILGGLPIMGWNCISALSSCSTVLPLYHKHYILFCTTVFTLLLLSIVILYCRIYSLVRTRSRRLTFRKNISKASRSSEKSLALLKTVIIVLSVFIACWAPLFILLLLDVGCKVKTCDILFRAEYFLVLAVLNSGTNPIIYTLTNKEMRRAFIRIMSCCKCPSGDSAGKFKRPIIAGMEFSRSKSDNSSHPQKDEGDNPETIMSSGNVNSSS
Summary of the method: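 Nanovesicles were made by sonicating C6 glioblastoma cells overexpressing HA-tagged human S1P1, with vector-transfected C6 cells as control. Vesicles were incubated 1 h with increasing test compound concentrations. Compensated interferometric reader signal was read against a reference of compound without vesicles. Specific binding was taken as S1P1-vesicle signal minus control-vesicle signal.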

S1P1 [6] = molecular target: T1, S1P1; assay: S1PR internalization assay, short-term; type: cell-based; settings: 1 µM, 1 h, FCM, normalized to vehicle
Summary of the method: (§1)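 C6 glioblastoma cells stably expressing an HA-tagged human S1P receptor subtype, grown in high-glucose DMEM with 10% FBS and penicillin–streptomycin. Test compound or S1P (1 µM) applied for 1 h. Surface receptor stained with anti-HA (clone 3F10), then PE anti-rat IgG, and read by flow cytometry. Vector-transfected C6 cells served as negative control. Levels normalized to vehicle; n = 4 from two independent experiments.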

S1P2 = S1P2 (Homo sapiens, UniProt O95136); assay: S1PR internalization assay, short-term; type: cell-based; settings: 1 µM, 1 h, FCM, normalized to vehicle
Chain of S1P2 (O95136 whole entry): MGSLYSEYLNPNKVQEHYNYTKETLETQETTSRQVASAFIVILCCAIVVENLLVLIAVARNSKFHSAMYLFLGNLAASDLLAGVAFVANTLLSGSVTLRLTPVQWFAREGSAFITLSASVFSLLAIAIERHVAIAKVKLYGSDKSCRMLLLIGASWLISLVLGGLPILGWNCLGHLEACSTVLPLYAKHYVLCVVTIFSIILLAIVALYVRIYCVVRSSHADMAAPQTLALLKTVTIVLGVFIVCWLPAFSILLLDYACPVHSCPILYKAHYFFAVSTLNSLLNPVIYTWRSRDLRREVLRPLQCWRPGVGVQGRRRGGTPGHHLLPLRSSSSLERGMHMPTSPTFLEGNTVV
Summary of the method: as §1

S1P3 = S1P3 (Homo sapiens, UniProt Q99500); assay: S1PR internalization assay, short-term; type: cell-based; settings: 1 µM, 1 h, FCM, normalized to vehicle
Chain of S1P3 (Q99500 whole entry): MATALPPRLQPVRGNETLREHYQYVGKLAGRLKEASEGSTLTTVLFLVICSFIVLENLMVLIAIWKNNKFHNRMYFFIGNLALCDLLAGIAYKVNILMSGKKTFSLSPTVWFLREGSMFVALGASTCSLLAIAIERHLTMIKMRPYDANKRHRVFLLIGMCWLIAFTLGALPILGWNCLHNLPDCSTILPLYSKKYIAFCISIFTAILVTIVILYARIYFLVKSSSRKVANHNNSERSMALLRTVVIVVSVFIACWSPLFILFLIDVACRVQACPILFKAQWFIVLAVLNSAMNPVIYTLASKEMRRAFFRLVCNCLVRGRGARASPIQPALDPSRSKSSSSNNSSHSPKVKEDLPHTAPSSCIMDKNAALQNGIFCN
Summary of the method: as §1

S1P4 = molecular target: T2, S1P4 (Homo sapiens, UniProt O95977); assay: S1PR internalization assay, short-term; type: cell-based; settings: 1 µM, 1 h, FCM, normalized to vehicle
T2 sequence (O95977 1-384): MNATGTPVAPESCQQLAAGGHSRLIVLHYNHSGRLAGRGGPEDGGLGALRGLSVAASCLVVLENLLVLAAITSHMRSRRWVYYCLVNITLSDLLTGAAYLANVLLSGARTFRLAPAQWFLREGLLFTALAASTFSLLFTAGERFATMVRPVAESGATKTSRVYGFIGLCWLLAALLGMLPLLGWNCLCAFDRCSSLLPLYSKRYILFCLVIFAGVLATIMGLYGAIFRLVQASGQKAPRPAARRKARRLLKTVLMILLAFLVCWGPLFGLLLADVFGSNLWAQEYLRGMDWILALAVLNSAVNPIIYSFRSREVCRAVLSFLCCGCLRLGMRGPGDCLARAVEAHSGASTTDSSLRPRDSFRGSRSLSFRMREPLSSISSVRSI
Summary of the method: as §1

S1P5 = S1P5 (Homo sapiens, UniProt Q9H228); assay: S1PR internalization assay, short-term; type: cell-based; settings: 1 µM, 1 h, FCM, normalized to vehicle
Chain of S1P5 (Q9H228 whole entry): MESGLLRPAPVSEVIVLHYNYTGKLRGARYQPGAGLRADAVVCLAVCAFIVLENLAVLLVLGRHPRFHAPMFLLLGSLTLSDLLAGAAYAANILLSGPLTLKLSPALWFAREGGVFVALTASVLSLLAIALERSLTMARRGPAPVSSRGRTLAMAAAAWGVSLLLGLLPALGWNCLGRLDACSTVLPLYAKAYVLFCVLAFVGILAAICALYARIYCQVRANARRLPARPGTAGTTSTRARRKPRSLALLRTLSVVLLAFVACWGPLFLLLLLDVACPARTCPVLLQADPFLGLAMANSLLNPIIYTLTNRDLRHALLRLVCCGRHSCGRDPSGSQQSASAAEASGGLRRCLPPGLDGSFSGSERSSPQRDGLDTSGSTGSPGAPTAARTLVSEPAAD
Summary of the method: as §1

S1P1 [7] = molecular target: T1, S1P1; assay: S1P1 internalization, wash-out experiment in S1P1-C6 cells; type: cell-based; settings: 1 µM for 4 h, 18 h compound-free medium, FCM
[8] = molecular target: S1P1‐EGFP fusion construct (Homo sapiens, UniProt P21453); assay: S1P1-EGFP internalization imaging in human primary astrocytes; type: cell-based; settings: 1 µM, 1 h
Chain of S1P1‐EGFP fusion construct (P21453 whole entry, the tested form may be a part): as the sequence (P21453 whole entry) above

Human primary astrocytes [9] = assay: Single-cell RNA-seq of cytokine-stimulated astrocytes; type: cell-based; settings: 1 µM; for number of DEGs, cytokines + ponesimod vs cytokines: total
Summary of the method: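 Primary human astrocytes (500 000 cells per 6 cm dish) received a cytokine mix (TNF-α, IFN-γ, IL-17, IL-1β, IL-6; 25 ng/ml each) ± 1 µM test compound for 24 or 48 h. 10x Chromium 3′ v3 capture targeted 10 000 cells, with NovaSeq sequencing and GRCh38 alignment. Data were normalized by regularized negative binomial regression and SNN-clustered. MAST DEGs: FDR p < .05, log2FC > 1.1. A fibroblast/pericyte cluster was excluded.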

[10] = system: cuprizone‐induced demyelination; assay: cuprizone-induced demyelination, preventative paradigm; type: in vivo, C57BL/6J mice; settings: 30 mg/kg b.i.d. oral during 5 weeks 0.2% cuprizone
Summary of the method: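 Male C57BL/6J mice (8 weeks old) received 0.2% cuprizone diet for 5 weeks with concurrent oral test compound, 30 mg/kg suspension in 0.25% methylcellulose/0.05% polysorbate 80, twice daily 8 h apart. Brains were perfusion-fixed in 10% NBF and cryoprotected, then cut into 30 µm coronal sections. Sections were stained with Black Gold II and immunostained for Olig2 and Iba1. Signal was quantified in a constant ROI in the midline corpus callosum or cingulum.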

[11] = system: cuprizone‐induced demyelination; assay: cuprizone model, therapeutic paradigm; type: in vivo, C57BL/6J mice; settings: 30 mg/kg
S1P1 [12] = settings: cited from earlier work
MS fatigue = settings: OPTIMUM Phase 3 study; cited from earlier work

Compound: CCCCCCCCc1ccc(CC[C@](N)(CO)COP(=O)(O)O)cc1 [Fingolimod-P, fingolimod phosphate]
effect on intracellular Ca2+ mobilization as agonist (Human primary astrocytes [1]): none of the S1PR modulators (ponesimod, siponimod, ozanimod, or fingolimod‐P) affected intracellular Ca^2+ mobilization | inhibition of S1P-induced Ca2+ mobilization (functional antagonism) (Human primary astrocytes [2]): minor | effect on inhibiting cAMP production as agonists (Human primary astrocytes [3]): Neither ponesimod nor fingolimod‐P showed any effect | effect on S1P-induced cAMP inhibition (functional antagonism) (Human primary astrocytes [4]): right shift of cAMP‐inhibitory curves

Compound: CC(C)Oc1ccc(-c2nc(-c3cccc4c3CC[C@@H]4NCCO)no2)cc1C#N [Ozanimod]
effect on intracellular Ca2+ mobilization as agonist (Human primary astrocytes [1]): none of the S1PR modulators (ponesimod, siponimod, ozanimod, or fingolimod‐P) affected intracellular Ca^2+ mobilization | inhibition of S1P-induced Ca2+ mobilization (functional antagonism) (Human primary astrocytes [2]): blocked S1P‐induced Ca^2+ mobilization in a concentration‐dependent manner

Kd (S1P1 [5]): 2.09 ± 0.27 nM | cell surface expression of S1P2 (S1P2): remained unchanged | cell surface expression of S1P3 (S1P3): remained unchanged | cell surface expression of S1P4 (S1P4): remained unchanged | cell surface expression of S1P5 (S1P5): remained unchanged | S1P1 internalization (S1P1-EGFP imaging) [8]: rapid S1P1 internalization
Compound: CCC/N=C1\S/C(=C\c2ccc(OC[C@H](O)CO)c(Cl)c2)C(=O)N1c1ccccc1C [Ponesimod]
cell surface expression of S1P1 (S1P1 [6]): only reduced the cell surface expression of S1P1 | cell surface expression of S1P1 after wash-out (S1P1 [7]): reduced cell surface expression of S1P1 for a sustained period of time | Ca2+ signal at highest concentration (Human primary astrocytes [1]; 30 µM, Figure S1): induced a Ca^2+ signal only at the highest concentration | effect on intracellular Ca2+ mobilization as agonist (Human primary astrocytes [1]): none of the S1PR modulators (ponesimod, siponimod, ozanimod, or fingolimod‐P) affected intracellular Ca^2+ mobilization | inhibition of S1P-induced Ca2+ mobilization (functional antagonism) (Human primary astrocytes [2]): blocked S1P‐induced Ca^2+ mobilization in a concentration‐dependent manner | effect on inhibiting cAMP production as agonists (Human primary astrocytes [3]): Neither ponesimod nor fingolimod‐P showed any effect | effect on S1P-induced cAMP inhibition (functional antagonism) (Human primary astrocytes [4]): effectively blocked S1P‐induced cAMP inhibition | common DEGs: upregulated by cytokines and downregulated by ponesimod (Human primary astrocytes [9]; 24 and 48 h): 2432 DEGs | number of downregulated DEGs, cytokines + ponesimod vs cytokines (Human primary astrocytes [9]; 24 h): 4031 | number of upregulated DEGs, cytokines + ponesimod vs cytokines (Human primary astrocytes [9]; 24 h): 34 | number of DEGs, cytokines + ponesimod vs cytokines (Human primary astrocytes [9]; 24 h): 4065 DEGs | number of downregulated DEGs, cytokines + ponesimod vs cytokines (Human primary astrocytes [9]; 48 h): 822 | number of upregulated DEGs, cytokines + ponesimod vs cytokines (Human primary astrocytes [9]; 48 h): 130 | cellular distribution on UMAP, ponesimod alone (Human primary astrocytes [9]; 48 h, no cytokines): highly overlapping cellular distribution as compared to controls | number of DEGs, cytokines + ponesimod vs cytokines (Human primary astrocytes [9]; 48 h): 952 DEGs | expression of S1PR1, S1PR2 and S1PR3 (Human primary astrocytes [9]; cytokine-enhanced expression): suppressed | FOS expression (Human primary astrocytes [9]; cytokine-stimulated astrocytes): significantly inhibited FOS expression | metallothionein (MT) gene expression in Cluster 8 (Human primary astrocytes [9]; cytokine-stimulated astrocytes): significantly downregulated | proliferating astrocyte clusters (Clusters 6, 9, and 12) (Human primary astrocytes [9]; cytokine-stimulated astrocytes): blocked decreases in proliferating astrocyte clusters | cellular fractions of reactive astrocyte clusters (Human primary astrocytes [9]; cytokine-stimulated astrocytes, Clusters 3, 8, 10, 11, 15): selectively decreased the cellular fractions of Clusters 8, 10, and 15 | GFAP+ astrocytes in the CC [10]: increased in the CC | GFAP+ astrocytes in the cingulum [10]: tended to decrease in the cingulum | Iba1+ microglia in the cingulum [10]: significantly decreased | demyelination in the cingulum (black gold II staining) [10]: protected mice from demyelination in the cingulum | number of Olig2+ oligodendrocytes in CC and cingulum [10]: increased | remyelination after cuprizone diet cessation ([11]; prolonged treatment (3 weeks)): significantly enhanced remyelination in the cingulum | remyelination after cuprizone diet cessation ([11]; short-term treatment (1 week)): did not show any beneficial effects | selectivity for S1P1 as compared to other S1PRs (S1P1 [12]): > 10 fold | MS fatigue, secondary endpoint (MS fatigue): achieved a novel secondary endpoint of reduced MS fatigue

cell surface expression of S1P4 (S1P4): relatively less responsive | cell surface expression of S1P1 after wash-out (S1P1 [7]): recycled to the cell surface | EC50 (Human primary astrocytes [1]; Homo sapiens, Astrocyte, read-out: logEC50, intracellular Ca2+ response (converted)): 93.1 nM
Compound: CCCCCCCCCCCCC/C=C/[C@@H](O)[C@@H](N)COP(=O)(O)O [S1P, Sphingosine 1‐phosphate]
cell surface expression of S1P1 (S1P1 [6]): significantly reduced cell surface expression | cell surface expression of S1P2 (S1P2): significantly reduced cell surface expression | cell surface expression of S1P3 (S1P3): significantly reduced cell surface expression | cell surface expression of S1P5 (S1P5): significantly reduced cell surface expression

Kd (S1P1 [5]): 0.8 ± 0.97 nM
Compound: CCc1cc(/C(C)=N/OCc2ccc(C3CCCCC3)c(C(F)(F)F)c2)ccc1CN1CC(C(=O)O)C1 [Siponimod]
effect on intracellular Ca2+ mobilization as agonist (Human primary astrocytes [1]): none of the S1PR modulators (ponesimod, siponimod, ozanimod, or fingolimod‐P) affected intracellular Ca^2+ mobilization | inhibition of S1P-induced Ca2+ mobilization (functional antagonism) (Human primary astrocytes [2]): minor
